Only some compounds are listed: those with a hit (about 2.7% of all), similar ones and a draw of the others.
E-sel inducer: E-selectin induction in HUVECs, primary screen, imaging, HUVEC, immunofluorescence imaging, single point; P16581; normalized: neutral wells 0, TNF-alpha wells 100; activation, % at 7.58 µM; 260,000 compounds, 0.37% hits;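 active = mean E-selectin-positive cell signal at least 10% of the positive control, reached in at least 60% of replicates, without over 20% cell loss; inconclusive = no rule given, readout overlaps actives, possibly toxicity-flagged; inactive = the rest, including those meeting only one limit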
Target sequence (P16581 whole entry, looked up): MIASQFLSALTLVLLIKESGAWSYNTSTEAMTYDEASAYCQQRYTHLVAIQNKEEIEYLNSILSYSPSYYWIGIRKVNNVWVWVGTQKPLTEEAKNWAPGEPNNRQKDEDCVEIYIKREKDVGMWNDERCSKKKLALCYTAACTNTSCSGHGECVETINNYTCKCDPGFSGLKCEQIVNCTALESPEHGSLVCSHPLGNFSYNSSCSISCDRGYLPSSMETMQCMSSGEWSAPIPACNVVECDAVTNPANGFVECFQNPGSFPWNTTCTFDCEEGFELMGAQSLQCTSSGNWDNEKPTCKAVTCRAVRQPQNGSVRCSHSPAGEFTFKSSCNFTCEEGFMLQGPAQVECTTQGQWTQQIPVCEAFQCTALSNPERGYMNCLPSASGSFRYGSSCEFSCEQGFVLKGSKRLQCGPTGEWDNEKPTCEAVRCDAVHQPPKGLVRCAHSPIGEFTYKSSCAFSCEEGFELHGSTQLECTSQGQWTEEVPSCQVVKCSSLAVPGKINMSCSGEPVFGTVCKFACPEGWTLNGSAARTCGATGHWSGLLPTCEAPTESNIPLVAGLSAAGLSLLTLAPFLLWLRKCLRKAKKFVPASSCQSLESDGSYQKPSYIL
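material = human umbilical vein endothelial cells (HUVEC), E-selectin induction | quantity = 3,000 cells/well | medium = EGM-2 growth medium on 0.1% gelatin-coated wells | technique = immunofluorescence imaging | read-out basis = % PE-positive cells | control set = TNF-alpha positive control, DMSO neutral control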
FGF22 binding: binders of human FGF22 protein, primary screen, FGF22 synaptogenesis inhibitor project, biophysical, thermal shift, single point; recombinant FGF22 thermal shift, SYPRO orange fluorescence; percent of sucrose octasulfate shift, DMSO zero; activity (Tm shift, normalised), % at 9.99 µM; 340,000 compounds, 1.5% hits; AID 651658, 2012; Fibroblast growth factor 22 (Homo sapiens), Q9HCT0;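 active = mean Tm shift, scaled 0 neutral to 100 positive control, at about 1.3% or above, every replicate too, limit read from the data; inconclusive = no clear call, values can overlap the other calls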
S100A4 inh HTS: inhibitors of S100A4-myosin IIA peptide binding, primary screen, biochemical, fluorescence polarization, TAMRA-MyoIIA peptide. inhibition, % at 10.7 µM. 360,000 compounds, 0.14% hits. AID 652163, 2013;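 active = mean inhibition of at least 70% across replicates, with every replicate also reaching that level; inconclusive = mean inhibition reaches 70% but some replicates fall short; inactive = mean inhibition below 70%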
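Material: S100A4 monomer protein | Medium: HEPES pH 7.2 with CaCl2, KCl, NaCl, DTT, Triton | Reagent: Labelled myosin peptide probe, 5 nM | Doses: One dose per compound | Times: 5 min incubation before reading | Benchmarks: Neutral control DMSO, positive control TFP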
CFTR F508del cor: F508del CFTR correction, initial screen, CFBE line, single point | AID 720511, 2013 | activity (quench increase), % at 7.58 µM | 350,000 compounds, 0.36% hits | CFBE cells, YFP halide quenching; stimulated with forskolin plus potentiator P3; % fluorescence drop versus neutral controls;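 active = mean added fluorescence quench of at least 8% versus neutral control, with both replicates also reaching 8%; inconclusive = only one of the mean or replicate conditions met; inactive = mean below 8% and not both replicates reaching 8%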;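 note: cells transiently co-express mutant CFTR-F508del with the halide-sensitive YFP; corrector assay measuring rescue of mutant channel to the surface after 24 h compound exposure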
Env fusion inh: inhibitors of HIV-1 Env-driven cell-cell fusion, primary screen, HeLa-JRFL effector, CEM21 target cells, luciferase; inhibition, % at 12.3 µM; 360,000 compounds, 1.1% hits; AID 651610, 2012;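 active = mean replicate inhibition score of at least 50 and every replicate individually at or above 50; inconclusive = only one of the two criteria met; inactive = mean below 50 and not all replicates reaching 50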
A number is an active result; n = inactive; u = inconclusive; x = no result given; ! = a repeat was not active; [ ] = another dose, or the depositor's remark.

SMILES	E-sel inducer	FGF22 binding	S100A4 inh HTS	CFTR F508del cor	Env fusion inh
COCC#Cc1cnc2c(c1)C(=O)N([C@H](C)CO)C[C@@H](C)[C@H](CN(C)C(=O)CN1CCOCC1)O2	n	n	n	n	n
CC1CN(S(=O)(=O)c2cccc(C(=O)NCCc3ccc(S(N)(=O)=O)cc3)c2)CC(C)O1 (stereo not given)	n	43	n	n	n
Cc1c(Cl)cccc1NC(=S)NNc1ncc(C(F)(F)F)cc1Cl	x	x	x	x	67.5
O=C(COC(=O)c1cc(S(=O)(=O)N2CCOCC2)ccc1O)NCc1ccc2c(c1)OCO2	n	x	n	n	81.7
O=S(=O)(NCc1ccccc1)c1ccc(S(=O)(=O)N(Cc2cccs2)CC2CCCO2)cc1 (stereo not given)	x	x	x	x	61.5
O=C(Nc1ccc(Cl)cc1)N[C@H]1CC[C@@H](CCNC(=O)c2cc(Cl)cc(Cl)c2)O[C@H]1CO	n	x	n	n	x
O=C(Nc1ccc(Cl)cc1)N1CCN(c2ncccn2)CC1	x	n	n	n	n
CN1C(C(=O)NCc2cccs2)=CC(c2ccc(F)cc2)=NS1(=O)=O	x	n	n	n	71
COc1ccc(C#Cc2ccc([C@H]3[C@@H](CO)N4CCCCN(C(=O)c5ccncc5)C[C@H]34)cc2)cc1	n	n	n	n	x
COc1ccc(NC(=O)N(C)C[C@H]2Oc3ccc(NC(=O)Nc4ccc(C(F)(F)F)cc4)cc3CC(=O)N([C@H](C)CO)C[C@@H]2C)cc1	n	n	n	n	n
Cc1nn(CCC#N)c(NC(=O)c2ccc(Cl)cc2)c1P(=O)(Nc1ccc([N+](=O)[O-])cc1)N1CCOCC1 (stereo not given)	x	x	x	x	n
CCOc1ccc(N(CC)C(=O)COc2cc(=O)n(C)c3ccccc23)cc1	n	n	n	8.8	n
COc1ccc(N2CCN(C(=O)CSc3ccc(C)cc3)CC2)cc1	n	44	n	n	n
O=C(NNc1ncnc2sccc12)c1ccc(Cl)cc1	n	n	n	n	n
Cc1noc(C)c1S(=O)(=O)N(C)C[C@H]1OCCCC[C@H](C)Oc2ccc(NC(=O)Nc3ccc(C(F)(F)F)cc3)cc2C(=O)N([C@@H](C)CO)C[C@@H]1C	n	n	n	n	66[16.7 µM]
O=C(/C=C/c1ccccc1Cl)Nc1ccc(Cl)cn1	x	43	n	n	n
COCCN(C(=O)CCc1nnc(CCc2c[nH]c3ccccc23)o1)C(C)C	x	43.7	n	n	n
O=C(Nc1ccc(F)cc1)C1CCN(C(=O)c2ccc(F)cc2)CC1	n	n	n	14	n
Cc1ccnc(NS(=O)(=O)c2ccc(NC(=O)/C=C/c3cccs3)cc2)n1	x	44	n	n	n
C[C@@H]1CN([C@H](C)CO)C(=O)c2cc(NC(=O)CCN3CCOCC3)ccc2O[C@@H]1CN(C)Cc1ccncc1	35.7	n	n	n	n
CC(C)CCNC(=O)C(=O)NC1CCCC1	x	44	n	n	n
COc1cc(/C=C/C(=O)O)cc(S(=O)(=O)NCCCC(=O)O)c1OC	n	43	n	n	n
C[C@H](CO)N1C[C@H](C)[C@@H](CN(C)S(=O)(=O)c2ccccc2)Oc2ccc(NC(=O)Nc3ccc(C(F)(F)F)cc3)cc2C1=O	431!	n	n	n	n
O=C(c1cc2cc([N+](=O)[O-])ccc2oc1=O)N1CCOCC1	n	43	n	n	n
COc1ccc(OC)c(Nc2c3c(nc4ccccc24)CCC3)c1	n	n	n	n	n
SMILES	E-sel inducer	FGF22 binding	S100A4 inh HTS	CFTR F508del cor	Env fusion inh
CC(C)(C)n1nnnc1C(c1ccc(F)cc1)N(Cc1ccc(F)cc1)Cc1ccco1 (stereo not given)	n	x	x	x	124.2
CN(CC(=O)Nc1c(Cl)cccc1Cl)CC(=O)N(C)C1(C#N)CCCCC1	n	43	n	n	x
NC(c1csc(NC(=O)Nc2ccccc2)n1)C1CCCCC1 (stereo not given)	n	n	n	n	57
CCOc1ccc(CCN2C(=O)C(=O)N([C@@H](CC(C)C)CN3CCC[C@H]3CN3C(=O)C(=O)NC[C@@H]3Cc3ccc(O)cc3)C[C@@H]2Cc2ccccc2)cc1	n	43	n	n	n
Cc1ccc(/C=C2/CNC/C(=C/c3ccc(C)cc3)C2=O)cc1	n	n	n	n	66
COc1ccc(NC(=O)Nc2ccc3c(c2)[C@H]2C[C@@H](CC(=O)N4CCc5ccccc5C4)O[C@@H](CO)[C@H]2O3)cc1	n	n	n	n	n
CC(C)NC(=O)Nc1ccc2c(c1)CC(=O)N([C@H](C)CO)C[C@@H](C)[C@H](CN(C)S(=O)(=O)c1cn(C)cn1)O2	n	n	n	n	n
COCC(=O)Nc1ccc2c(c1)C(=O)N(C)C[C@H](OC)[C@@H](C)CN(C(C)=O)[C@H](C)CO2	n	n	n	n	n
C[C@@H]1CN([C@@H](C)CO)C(=O)c2cc(NC(=O)Nc3ccc4c(c3)OCO4)ccc2O[C@H]1CN(C)S(=O)(=O)c1ccc(Cl)cc1	n	n	n	n	n
COc1ccc(-c2cn(CCCOCc3ccccc3)nn2)cc1	x	n	n	n	n
O=C(NCc1ccco1)c1cc(S(=O)(=O)N2CCCC2)ccc1Cl	n	n	n	n	n
O=C(NC1CCCCC1)[C@H]1N[C@H]2c3ccc(-c4cccc(F)c4)c(=O)n3C[C@H]2[C@@H]1CO	n	n	n	x	n
COc1cc(/C=C2\C(=N)N3N=C(S(C)(=O)=O)SC3=NC2=O)ccc1OCCOc1ccc(C)cc1	n	n	n	n	n
Cc1ccc(S(=O)(=O)N2CC3(O)CN(C(=O)OC(C)C)N(C(=O)OC(C)C)CC3(OC(=O)NCC3CCCCC3)C2)cc1 (stereo not given)	n	n	n	n	73
Cc1cnc(NC(=O)CCc2ccccc2)s1	x	n	n	8.9	n
COc1cc(O)c(C(CCN2CCCCC2)c2ccc(N(C)C)cc2)c(OC)c1 (stereo not given)	n	n	n	n	57
O=C(NNC(=O)C1CC1c1ccccc1)Nc1cccc(Cl)c1 (stereo not given)	x	x	x	x	56
CC(c1nccs1)N(C)c1nc2nonc2nc1NC1CC1 (stereo not given)	n	n	n	n	n
CC1CCN(C(=O)c2ccc(S(=O)(=O)N3CCCC3)cc2)CC1	n	n	n	9.3	n
CC(C)NC(=O)Nc1ccc2c(c1)C(=O)N([C@@H](C)CO)C[C@H](C)[C@H](CN(C)Cc1ccc(C(F)(F)F)cc1)OCCCC[C@@H](C)O2	x	n	n	n	n
C[C@@H]1CN([C@H](C)CO)C(=O)c2cc(NS(C)(=O)=O)ccc2O[C@@H]1CN(C)Cc1ccc(C(F)(F)F)cc1	110	n	n	n	n
CC(C)(C)NC(=O)c1nn(Cc2ccccc2)c(=O)c2ccccc12	n	43	n	n	n
CN(C)CC(=O)Nc1ccc2c(c1)[C@H]1C[C@H](CC(=O)NCc3cc(F)ccc3F)O[C@H](CO)[C@H]1O2	n	n	n	n	n

Screening results from PubChem.
